Measurements as given in PubChem BioAssay AID449754 (Broad Institute, 2010).
Results filed as inconclusive are left out. Active and inactive are the calls of the source.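 Rule for the calls: active = compounds whose fitted caspase activation AC50 is no more than tenfold above the top tested dose; inconclusive = flat fit with 30 to 70% activity, or a failed fit; inactive = the rest.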

System: MEF Bax/Bak KO A1-BIM, caspase-Glo luminescence, 3 h
Assay: caspase activation in Bax/Bak-deficient MEFs, dose response, counter-screen for A1 inhibitor project, cell-based, Bax-Bak knockout MEF, A1-2A-BIM, luminescence (AID 449754);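 note: counterscreen where caspase activation signals off-target toxicity not A1 inhibition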
Method in brief: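 Signal – CaspaseGlo luminescence · Assay system – A1-2A-BIM MEFs lacking Bax and Bak · Quantity – 2500 cells/well · Compound – 100 nL pinned compound per well · Times – 37 °C compound 3 h, cooling 30 min, reagent 1 h · Buffer or medium – RPMI-1640, 10% FBS · Read-out basis – caspase activity from luminescent signal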

| SMILES | AC50 |
| --- | --- |
| O=C(Nc1ccc([N+](=O)[O-])cc1)c1nc[nH]c1C(=O)NC1CCCCC1 | > 35 µM (inactive) |
| CCn1c(SCC(=O)c2ccccc2)nnc1-c1cc2cc(Br)ccc2o1 | > 35 µM (inactive) |
| O=C(Nc1ccc([N+](=O)[O-])cc1)C(Cc1ccccc1)N1C(=O)c2cccc3cccc(c23)C1=O (centres undefined) | > 35 µM (inactive) |
| CCOC(=O)CSC1=N/C(=C/c2ccc(-n3cncn3)cc2)C(=O)N1C(C)=O | > 35 µM (inactive) |
| CC(C)(C)C1C/C(=C/c2ccccn2)C(=O)/C(=C/c2ccccn2)C1 (centres undefined) | 8.26 µM |
| CN1C2CCC1/C(=C/c1ccccn1)C(=O)/C2=C\c1ccccn1 | > 35 µM (inactive) |
| CCc1nnc(NC(=O)c2nc(S(=O)(=O)Cc3ccccc3)ncc2Cl)s1 | > 35 µM (inactive) |
| COc1cc(NC(=O)c2ccccc2F)ccc1NC(=O)c1cc2ccccc2o1 | > 35 µM (inactive) |
| O=C(/C=C/c1ccc(F)cc1)NC(=S)Nc1ccccc1C(=O)NC1CCCCC1 | > 35 µM (inactive) |
| O=C(NCCc1ccccc1)C(c1cccs1)N(C(=O)CCl)c1ccc(Cl)cc1 (centres undefined) | 6.03 µM |
| CCn1c(Cl)c(C=O)s/c1=N\S(=O)(=O)c1ccccc1 | > 35 µM (inactive) |
| Cc1cc(NC(=O)CSc2nc3cc(Cl)ccc3c(=O)n2Cc2ccco2)no1 | > 35 µM (inactive) |
| C=C1CCc2c([nH]c3ccc(OCC(C)C)cc23)C1=O | 16.6 µM |
| Cc1ccc(-c2nc(NC(=O)c3nn(C)cc3[N+](=O)[O-])sc2C)cc1 | 6.29 µM |
| CCS(=O)(=O)c1ncc(Cl)c(C(=O)Nc2ccccc2OC)n1 | > 35 µM (inactive) |
| COc1ccc(NC(=O)c2cccc3c2C(=O)c2ccc(-c4ccc(F)cc4OCc4ccccc4)cc2S3(=O)=O)cc1 | > 35 µM (inactive) |
| Cn1c(=NC(=O)CCl)sc2ccccc21 | > 35 µM (inactive) |
| Cc1cccc(NC(=O)CSc2nc(C)c(CC(=O)c3ccc(Br)cc3)c(C)c2C#N)c1C | > 35 µM (inactive) |
| CC(=O)Nc1ncnc2c1c(-c1ccc(Cl)cc1)nn2C(C)(C)C | > 35 µM (inactive) |
| COc1ccc(C2CC(c3c(O)cc(C)oc3=O)=NCCS2)c(OC)c1 (centres undefined) | > 35 µM (inactive) |
| CN(C)CCN(C(=O)/C=C/c1cccs1)c1nc2c(F)cc(F)cc2s1 | > 35 µM (inactive) |
| COc1ccccc1CCNC(C)CCc1ccc(O)cc1 (centres undefined) | > 35 µM (inactive) |

| SMILES | AC50 |
| --- | --- |
| CC1CCN(Cc2c(C(=O)N/N=C/c3ccc(C(C)(C)C)cc3)nnn2-c2nonc2N)CC1 | > 35 µM (inactive) |
| COc1ccc(-c2ccc3c(c2)S(=O)(=O)c2cccc(C(=O)NC[C@@H]4CCCO4)c2C3=O)cc1OC | > 35 µM (inactive) |
| COc1cc(/C=C(/C#N)c2nc3ccccc3[nH]2)ccc1OCC(=O)Nc1ccccc1C(C)C | > 35 µM (inactive) |
| COc1ccc(NC(=O)CSc2nc3ccc(Nc4nc(N5CCOCC5)nc(N5CCOCC5)n4)cc3s2)cc1 | > 35 µM (inactive) |
| CCOC(=O)c1sc(NC(=O)CSc2nc(C)cc(C)c2C#N)c(C#N)c1C | > 35 µM (inactive) |
| O=C1C2C3C=CC(CO)(O3)C2C(=O)N1c1ccc(-c2ccccc2)cc1 (centres undefined) | > 35 µM (inactive) |
| CC(=O)Nc1ccc(NC(=O)C(=O)NCC(c2ccco2)N2CCc3ccccc32)cc1 (centres undefined) | 35.8 µM |
| CCOc1cc(/C=N/Nc2cc(C)nc(-n3nc(C)cc3C)n2)ccc1O | > 35 µM (inactive) |
| CCOc1cccc(C(=O)Nc2cccc(-c3nnc(-c4ccc(C)cc4)o3)c2)c1 | 35.7 µM |
| O=C1/C(=C/c2ccc(N3CCOCC3)o2)SC(=Nc2ccccc2)N1CCc1c[nH]c2ccccc12 | 6.82 µM |
| COc1cc2c(cc1NC(=O)COC(=O)/C=C/c1ccccc1)oc1ccccc12 | > 35 µM (inactive) |
| Cc1ccc(Sc2c([N+](=O)[O-])c(=O)n(C)c3ccccc23)cc1 | > 35 µM (inactive) |
| Cc1ccc2nc(N(CCCN(C)C)C(=O)c3ccc(S(=O)(=O)N4CCc5ccccc5C4)cc3)sc2c1 | > 35 µM (inactive) |
| COc1ccc(OC)c(NC(=O)c2cc3c(Cl)nc4ccccc4c3s2)c1 | > 35 µM (inactive) |
| Clc1ccccc1CN(Cc1ccccc1)c1ncnc2nc[nH]c12 | > 35 µM (inactive) |
| COC(=O)CSc1nc(N)c2c3c(sc2n1)C(c1ccccc1)SC(c1ccccc1)C3 (centres undefined) | > 35 µM (inactive) |
| O=C(Nc1ccc2oc(-c3cccc(F)c3)nc2c1)c1ccccc1F | > 35 µM (inactive) |
| Cc1ccc2c(c1)C(=O)C(=O)N2Cc1ccc(Br)cc1 | > 35 µM (inactive) |
| COCc1cc(C)nc(SCC(=O)Nc2nc(C)cs2)c1C#N | > 35 µM (inactive) |
| O=C(CN(c1ccc(Br)cc1)S(=O)(=O)c1ccc(Cl)c([N+](=O)[O-])c1)NCCc1ccccc1 | > 35 µM (inactive) |
| COc1cc(NC(=O)c2cccc(C)c2)ccc1NC(=O)c1cc2ccccc2o1 | > 35 µM (inactive) |
| Cc1ccc(-c2nc(NC(=O)c3nn(C)cc3[N+](=O)[O-])sc2C)cc1C | 16.2 µM |

| SMILES | AC50 |
| --- | --- |
| O=C(Oc1cccc(/C=N/Nc2nc(Nc3ccccc3)nc(N3CCOCC3)n2)c1)c1ccco1 | > 35 µM (inactive) |
| CC(=O)Nc1ccc(NC(=O)C(C)OC(=O)/C=C/c2cn(-c3ccccc3)nc2-c2cccnc2)cc1 (centres undefined) | 18.4 µM |
| Cc1c(CCOC(=O)c2ccc(N3CCOCC3)c([N+](=O)[O-])c2)sc[n+]1CC#N | > 35 µM (inactive) |
| CCOC(=O)N1C(=O)[C@@](c2ccc(Cl)cc2)(C(C)C)N1C(=O)OCC | 35.1 µM |
| Cc1ccc2c(c1)c(C1=c3ccccc3=NC1=O)c(O)n2C | > 35 µM (inactive) |
| CN(C)CCCN(C(=O)c1ccc(S(=O)(=O)N2CCc3ccccc3C2)cc1)c1nc2ccc(F)cc2s1 | > 35 µM (inactive) |
| COc1ccc(OC)c2sc(N(CCCN(C)C)C(=O)c3ccc(S(=O)(=O)N4CCc5ccccc5C4)cc3)nc12 | > 35 µM (inactive) |
| Cc1cc(C)cc(Cn2ncc(Cl)c(Cl)c2=O)c1 | > 35 µM (inactive) |
| O=C(N/C=N/OCc1ccc(Cl)cc1Cl)NOCc1ncc(C(F)(F)F)cc1Cl | > 35 µM (inactive) |
| Cc1ccc(C)c(S(=O)(=O)NCC(=O)Nc2sc3c(c2C(N)=O)CCC(C)C3)c1 (centres undefined) | > 35 µM (inactive) |
| Cn1cc([N+](=O)[O-])c(C(=O)Nc2cc(Oc3ccccc3)cc([N+](=O)[O-])c2)n1 | > 35 µM (inactive) |
| Cc1ccc(N(Cc2cc(=O)[nH]c3ccccc23)C(=O)CCl)cc1 | > 35 µM (inactive) |
| CC(=O)OC(C)(C)/C=C/C(=O)C(C)(O)C1[C@H](O)C[C@@]2(C)C3CC=C4C(CC[C@@H](O)C4(C)C)[C@]3(CO)C(=O)C[C@]12C (some centres undefined) | > 35 µM (inactive) |
| CC(=O)Nc1sc(N/N=C\c2cccc(Cl)c2)nc1-c1cccs1 | > 35 µM (inactive) |
| CCCc1ccc(OCc2ccc(C(=O)N/N=C/c3cccc([N+](=O)[O-])c3)o2)c(OC)c1 | 26.3 µM |
| CC(C)c1cccc(-c2ccc3c(c2)S(=O)(=O)c2cccc(C(=O)NC4CCCC4)c2C3=O)c1 | > 35 µM (inactive) |
| Cc1cccc(Nc2nc(N)c([N+](=O)[O-])c(N3CCCC(C)C3)n2)c1 (centres undefined) | > 35 µM (inactive) |
| COc1cc(/C=C(/C#N)C(=O)Nc2ccc(Cl)cc2)ccc1Oc1nc(Cl)ncc1F | > 35 µM (inactive) |
| CCCCNC(=S)N/N=C/c1ccc(OCC(=O)Nc2c(C)cc(C)cc2C)c(OC)c1 | > 35 µM (inactive) |
| CCC(Sc1nc2cc3c(cc2c(=O)n1Cc1ccco1)OCO3)C(=O)Nc1cccc(OC)c1 (centres undefined) | > 35 µM (inactive) |
